According to publication PMC4540355 (Biochemistry, 2009):
Blank lines part the entries; values can stand above or below the molecule they belong to.

How the values were obtained:
[1] = biological target: human fibrinogen, depleted of fibronectin and plasminogen (human) (UniProt P02671); assay: solid-phase binding assay with 125I-labelled protein
[2] = biological target: fibrinogen D100 (100 kDa) fragment (human); assay: as above
[3] = biological target: fibrin monomer with both fibrinopeptides A and B cleaved (human) (UniProt P02671); assay: as above
[4] = biological target: T1, skelemin binding to αIIbβ3 (Mus musculus, UniProt Q62234); parameters: species or system human
T1 sequence (Q62234 1113-1666): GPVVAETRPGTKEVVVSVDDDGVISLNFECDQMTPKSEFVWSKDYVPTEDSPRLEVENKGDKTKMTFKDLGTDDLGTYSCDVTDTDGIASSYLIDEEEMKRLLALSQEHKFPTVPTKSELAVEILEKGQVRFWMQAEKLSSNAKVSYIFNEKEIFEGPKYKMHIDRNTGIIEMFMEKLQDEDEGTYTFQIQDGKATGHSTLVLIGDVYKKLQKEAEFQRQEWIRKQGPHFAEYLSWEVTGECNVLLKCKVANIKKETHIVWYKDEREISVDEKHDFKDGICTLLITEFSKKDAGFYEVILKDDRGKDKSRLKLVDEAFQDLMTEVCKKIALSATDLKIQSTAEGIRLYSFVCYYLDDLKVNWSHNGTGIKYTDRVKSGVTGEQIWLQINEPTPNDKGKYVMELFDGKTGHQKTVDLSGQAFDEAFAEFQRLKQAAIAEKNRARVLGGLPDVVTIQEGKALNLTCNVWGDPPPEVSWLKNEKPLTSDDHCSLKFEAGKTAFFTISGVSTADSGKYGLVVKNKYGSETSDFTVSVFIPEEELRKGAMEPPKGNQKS

skelemin fragment [5] = biological target: T2, skelemin fragment (Mus musculus, UniProt Q62234); assay: Solid-phase assay: binding of [125I]skelemin to peptides coated on wells; conditions: wells coated with peptide 20 μg/mL, postcoated with 1% BSA
T2 sequence (Q62234 1113-1666): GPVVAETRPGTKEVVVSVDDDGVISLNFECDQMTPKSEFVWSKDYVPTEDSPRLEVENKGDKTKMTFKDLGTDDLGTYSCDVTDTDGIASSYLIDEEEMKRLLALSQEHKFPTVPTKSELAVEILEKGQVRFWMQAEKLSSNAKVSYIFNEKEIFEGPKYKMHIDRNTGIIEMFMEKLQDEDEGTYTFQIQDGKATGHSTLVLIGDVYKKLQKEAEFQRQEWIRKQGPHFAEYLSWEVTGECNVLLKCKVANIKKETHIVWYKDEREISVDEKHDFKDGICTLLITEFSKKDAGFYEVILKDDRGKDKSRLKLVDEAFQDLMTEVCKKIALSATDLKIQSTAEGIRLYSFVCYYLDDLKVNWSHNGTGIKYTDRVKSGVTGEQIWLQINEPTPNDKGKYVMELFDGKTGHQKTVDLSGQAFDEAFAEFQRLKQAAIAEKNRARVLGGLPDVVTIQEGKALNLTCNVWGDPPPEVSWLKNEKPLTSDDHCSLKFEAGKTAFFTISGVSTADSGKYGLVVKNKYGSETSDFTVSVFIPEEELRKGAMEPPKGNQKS
Outline: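 Mouse skelemin fragment (residues 1113–1666) made as a GST fusion, cut free with thrombin and radioiodinated. Wells coated with wild-type or mutant αIIb 989–1008 peptide at 20 μg/mL, postcoated with 1% BSA, then given various concentrations of [125I]skelemin. Bound radioactivity counted.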

skelemin fragment [6] = biological target: T2, skelemin fragment; type: binding
Outline: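 CM5 chip carried amine-coupled skelemin fragment (~900 RU). αIIb 989–1008 peptide at 0, 10, 20, 40, 100 and 200 μM in HBS-P with 1 mM Ca2+ and 1 mM Mg2+, injected at 5 μL/min for 10 min. Signal corrected against an EDC/NHS-activated, ethanolamine-blocked blank cell. Kd from best fit to an interaction model.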

[7] = biological target: platelet integrin αIIbβ3 (human) (UniProt P05106); assay: solid-phase binding assay with 125I-labelled protein
[8] = biological target: αIIb 9-mer peptides with mutations of Val990, Phe992, and Leu1000; assay: peptide or protein array
[9] = biological target: cellulose-bound αIIb 9-mer peptide with Arg997 substituted with Ala (human) (UniProt P08514); assay: peptide or protein array
[10] = biological target: cellulose-bound αIIb 9-mer peptide with Arg995 substituted with Ala (human) (UniProt P08514); assay: peptide or protein array
αIIbβ3 [11] = type: binding, human
Outline: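 αIIbβ3 purified from human platelets on Concanavalin A-agarose. Passed at 0, 50, 100, 200 and 500 μg/mL in HBS-P with 1 mM Ca2+/Mg2+ over amine-coupled skelemin fragment (~900 RU), with a fibrinogen parallel cell (~1300 RU) checking resting state. For activation, DTT 3 mM final, 15 min at 4 °C, then extensive dialysis; activated integrin injected 5 min at 10 μL/min. Blank-cell corrected.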

αIIbβ3 [12] = type: binding, human; conditions: integrin adsorbed on plastic without ligand

Sequence of fibrin monomer with both fibrinopeptides A and B cleaved (human) (P02671 36-866, chain 1 of 3): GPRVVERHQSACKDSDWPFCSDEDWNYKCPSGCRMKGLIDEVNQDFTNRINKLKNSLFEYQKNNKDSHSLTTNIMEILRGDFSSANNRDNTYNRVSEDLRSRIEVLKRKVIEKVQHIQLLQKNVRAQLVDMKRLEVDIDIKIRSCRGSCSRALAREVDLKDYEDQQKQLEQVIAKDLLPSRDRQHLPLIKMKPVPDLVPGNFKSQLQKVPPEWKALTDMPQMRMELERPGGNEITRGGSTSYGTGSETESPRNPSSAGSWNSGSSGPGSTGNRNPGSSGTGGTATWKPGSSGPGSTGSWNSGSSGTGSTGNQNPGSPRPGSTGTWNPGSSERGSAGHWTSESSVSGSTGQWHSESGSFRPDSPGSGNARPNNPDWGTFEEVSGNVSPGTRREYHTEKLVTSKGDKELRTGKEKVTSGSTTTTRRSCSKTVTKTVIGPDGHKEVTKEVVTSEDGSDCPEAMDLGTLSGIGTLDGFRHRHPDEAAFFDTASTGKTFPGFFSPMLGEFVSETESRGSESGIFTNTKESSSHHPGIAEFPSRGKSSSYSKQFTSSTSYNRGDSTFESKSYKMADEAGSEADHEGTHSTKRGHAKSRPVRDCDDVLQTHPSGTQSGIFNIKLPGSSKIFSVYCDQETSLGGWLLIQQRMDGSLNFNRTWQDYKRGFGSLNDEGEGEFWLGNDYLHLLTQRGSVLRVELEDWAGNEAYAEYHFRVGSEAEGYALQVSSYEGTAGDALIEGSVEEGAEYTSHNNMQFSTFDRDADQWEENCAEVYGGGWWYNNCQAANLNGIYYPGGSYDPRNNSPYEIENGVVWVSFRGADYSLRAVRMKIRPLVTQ
Sequence of fibrin monomer with both fibrinopeptides A and B cleaved (human) (P02675 45-491, chain 2 of 3, further chain): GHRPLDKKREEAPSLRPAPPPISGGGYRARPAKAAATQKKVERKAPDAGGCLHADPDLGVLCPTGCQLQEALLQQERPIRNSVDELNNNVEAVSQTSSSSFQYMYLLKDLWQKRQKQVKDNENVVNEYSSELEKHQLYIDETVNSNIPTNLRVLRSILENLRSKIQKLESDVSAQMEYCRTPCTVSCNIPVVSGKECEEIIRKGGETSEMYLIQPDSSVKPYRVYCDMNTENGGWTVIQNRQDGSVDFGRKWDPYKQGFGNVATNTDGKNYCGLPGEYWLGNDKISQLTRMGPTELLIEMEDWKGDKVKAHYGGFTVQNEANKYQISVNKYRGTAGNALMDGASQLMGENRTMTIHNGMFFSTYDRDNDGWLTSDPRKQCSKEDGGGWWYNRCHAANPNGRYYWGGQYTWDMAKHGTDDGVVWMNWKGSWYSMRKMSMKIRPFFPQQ
Sequence of fibrin monomer with both fibrinopeptides A and B cleaved (human) (P02679 27-453, chain 3 of 3, further chain): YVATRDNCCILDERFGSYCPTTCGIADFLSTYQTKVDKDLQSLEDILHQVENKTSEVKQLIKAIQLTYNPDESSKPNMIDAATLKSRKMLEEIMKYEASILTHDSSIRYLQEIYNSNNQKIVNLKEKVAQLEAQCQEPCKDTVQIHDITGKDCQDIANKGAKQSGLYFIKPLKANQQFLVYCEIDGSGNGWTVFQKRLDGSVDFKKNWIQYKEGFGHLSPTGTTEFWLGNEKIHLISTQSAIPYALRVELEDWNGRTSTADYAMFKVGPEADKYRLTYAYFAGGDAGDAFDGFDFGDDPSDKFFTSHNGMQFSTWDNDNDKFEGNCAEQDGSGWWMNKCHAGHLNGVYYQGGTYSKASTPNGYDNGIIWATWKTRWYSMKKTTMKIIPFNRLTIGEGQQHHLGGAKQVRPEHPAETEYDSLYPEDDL
Sequence of human fibrinogen, depleted of fibronectin and plasminogen (human) (P02671 36-866, chain 1 of 3): as the sequence (P02671 36-866, chain 1 of 3) above
Sequence of human fibrinogen, depleted of fibronectin and plasminogen (human) (P02675 45-491, chain 2 of 3, further chain): as the sequence (P02675 45-491, chain 2 of 3, further chain) above
Sequence of human fibrinogen, depleted of fibronectin and plasminogen (human) (P02679 27-453, chain 3 of 3, further chain): as the sequence (P02679 27-453, chain 3 of 3, further chain) above

Molecule: platelet integrin αIIbβ3 (from UniProt P05106 27-788) (complex)
amount of αIIbβ3 bound [1]: 76 ng
amount of αIIbβ3 bound [2]: 76 ng
amount of αIIbβ3 bound [3]: 76 ng

Molecule: KVGFFKANAPALEEDDEEGE [mutant αIIb peptide]
Inhibition of skelemin binding to αIIbβ3 prebound to ligands ([4]; mutant peptide): did not inhibit
Binding to skelemin coupled to the chip (SPR) (skelemin fragment [6]): did not bind
Binding of [125I]skelemin to immobilized peptide (skelemin fragment [5]): lost the ability to bind

B1: recombinant fragment spanning immunoglobulin C2-like motifs 3–7 of mouse skelemin (domain or fragment)
chain: GPVVAETRPGTKEVVVSVDDDGVISLNFECDQMTPKSEFVWSKDYVPTEDSPRLEVENKGDKTKMTFKDLGTDDLGTYSCDVTDTDGIASSYLIDEEEMKRLLALSQEHKFPTVPTKSELAVEILEKGQVRFWMQAEKLSSNAKVSYIFNEKEIFEGPKYKMHIDRNTGIIEMFMEKLQDEDEGTYTFQIQDGKATGHSTLVLIGDVYKKLQKEAEFQRQEWIRKQGPHFAEYLSWEVTGECNVLLKCKVANIKKETHIVWYKDEREISVDEKHDFKDGICTLLITEFSKKDAGFYEVILKDDRGKDKSRLKLVDEAFQDLMTEVCKKIALSATDLKIQSTAEGIRLYSFVCYYLDDLKVNWSHNGTGIKYTDRVKSGVTGEQIWLQINEPTPNDKGKYVMELFDGKTGHQKTVDLSGQAFDEAFAEFQRLKQAAIAEKNRARVLGGLPDVVTIQEGKALNLTCNVWGDPPPEVSWLKNEKPLTSDDHCSLKFEAGKTAFFTISGVSTADSGKYGLVVKNKYGSETSDFTVSVFIPEEELRKGAMEPPKGNQKS
modifications: 125I label (IODO-GEN) where used as [125I]skelemin
Kd, high-affinity class of binding sites [7]: 123 nM
Kd, low-affinity class of binding sites [7]: 1100 nM
N, high-affinity interaction (skelemin to receptor) (skelemin per receptor) [7]: 1
N, low-affinity interaction (skelemin to receptor) (skelemin per receptor) [7]: 0.33
reduction of binding against the wild-type peptide [8]: 40 to 50%
reduction of binding against the wild-type peptide [9]: 70%
reduction of binding against the wild-type peptide [10]: 70%

Continued, in another order:

Overall activity relative to the wild-type counterpart ([4]; skelemin binding and inhibition): residual activity
Binding of [125I]skelemin to immobilized peptide (skelemin fragment [5]): still further loss
Molecule: GY^715 WALLITIADAKEFAKF^730 [β3 mutant 2]

Binding of [125I]skelemin to immobilized peptide (skelemin fragment [5]): reduced level of skelemin binding
Molecule: GY^715 WALLITIADRKEFAKF^730 [β3 mutant 1]

Binding of DTT-treated soluble αIIbβ3 to immobilized skelemin fragment (αIIbβ3 [11]; αIIbβ3 activated with 3 mM DTT 15 min at 4 °C, 0-500 μg/mL): did not bind
Skelemin binding to αIIbβ3 immobilized directly on plastic (αIIbβ3 [12]): small amount
B2: skelemin fragment: recombinant fragment spanning immunoglobulin C2-like motifs 3–7 of mouse skelemin, residues 1113–1666 (protein)
chain: GPVVAETRPGTKEVVVSVDDDGVISLNFECDQMTPKSEFVWSKDYVPTEDSPRLEVENKGDKTKMTFKDLGTDDLGTYSCDVTDTDGIASSYLIDEEEMKRLLALSQEHKFPTVPTKSELAVEILEKGQVRFWMQAEKLSSNAKVSYIFNEKEIFEGPKYKMHIDRNTGIIEMFMEKLQDEDEGTYTFQIQDGKATGHSTLVLIGDVYKKLQKEAEFQRQEWIRKQGPHFAEYLSWEVTGECNVLLKCKVANIKKETHIVWYKDEREISVDEKHDFKDGICTLLITEFSKKDAGFYEVILKDDRGKDKSRLKLVDEAFQDLMTEVCKKIALSATDLKIQSTAEGIRLYSFVCYYLDDLKVNWSHNGTGIKYTDRVKSGVTGEQIWLQINEPTPNDKGKYVMELFDGKTGHQKTVDLSGQAFDEAFAEFQRLKQAAIAEKNRARVLGGLPDVVTIQEGKALNLTCNVWGDPPPEVSWLKNEKPLTSDDHCSLKFEAGKTAFFTISGVSTADSGKYGLVVKNKYGSETSDFTVSVFIPEEELRKGAMEPPKGNQKS
modifications: 125I label (IODO-GEN) where used as [125I]skelemin; left off: GST, end not stated, cleaved
Interaction of resting soluble αIIbβ3 with immobilized skelemin fragment (αIIbβ3 [11]; resting integrin, various concentrations): No interaction was detected
